One series relates to Hemozoin. The series is described as follows: Inhibition of beta hematin formation after 5 hrs by NP40 detergent-based assay.
Series [1] has as its system Plasmodium falciparum. The series is described as follows: Antiplasmodial activity against chloroquine-sensitive asexual blood stage of Plasmodium falciparum NF54 infected in human RBC assessed as reduction in [3H]hypoxanthine incorporation preincubated for 48 hrs followed by [3H]hypoxanthine addition measured after 24 hrs by liquid scintillation counting method. The series is classed as functional, organism-based. In outline:
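Asexual blood-stage P. falciparum NF54 assay, run as a modified [3H]-hypoxanthine incorporation assay. Values are the mean of n ≥ 2 assays; determinations differing more than 3-fold were excluded. Chloroquine and artesunate served as controls.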

Series [2] concerns Plasmodium falciparum. In words: Antiplasmodial activity against chloroquine-resistant asexual blood stage of Plasmodium falciparum K1 infected in human RBC assessed as reduction in [3H]hypoxanthine incorporation preincubated for 48 hrs followed by [3H]hypoxanthine addition measured after 24 hrs by liquid scintillation counting method. The class given is functional, organism-based. In outline:
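Asexual blood-stage P. falciparum K1 (multidrug resistant) screened by modified [3H]-hypoxanthine incorporation assay; IC50 as mean of n ≥ 2 assays, replicates differing above 3-fold excluded; chloroquine and artesunate controls.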

Series [3] is described as follows: Resistance index, ratio of IC50 for chloroquine-resistant asexual blood stage of Plasmodium falciparum K1 infected in human RBC to IC50 for chloroquine-sensitive asexual blood stage of Plasmodium falciparum NF54 infected in human RBC. The class given is functional.
Series [4] is described as follows: Selectivity index, ratio of IC50 for CHO cells to IC50 for chloroquine-sensitive asexual blood stage of Plasmodium falciparum NF54 infected in human RBC. The class given is toxicity. The settings on record: Chinese hamster, read-out: Ratio IC50. In outline:
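Selectivity index taken as the ratio of the CHO-cell IC50 to the P. falciparum NF54 IC50.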

The subject of a further series is CHO. In words: Cytotoxicity against CHO cells after 48 hrs by MTT assay. The following applies: Cricetulus griseus. The class given is cell-based. In general terms: Tetrazolium assays rely on reduction of a dye to a coloured formazan, in cell work by metabolically active cells.
For series [5], the system named is Plasmodium falciparum. The series is described as follows: Antiplasmodial activity against chloroquine-sensitive final late stage of Plasmodium falciparum NF54-Mal8p1.16-GFP-Luc gametocytes after 24 hrs by BacTiter-Glo assay. The class given is functional, organism-based. The following applies: NF54, 24 h. In outline:
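Late-stage PfNF54 gametocytes produced in vitro; gametocytocidal IC50 via luciferase reporter and ATP bioluminescence platforms; n=3 independent biological replicates in technical triplicates, ± S.E.M.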

As a reminder, the IC50 is the concentration needed to halve the response being measured.

Turning to `CC(Nc1cc(C(F)(F)F)c(C#N)c2nc3ccccc3n12)c1ccc(S(C)(=O)=O)cc1` (stereo not drawn), the IC50 in the series on Hemozoin was more than 100 µM; in the series on Plasmodium falciparum [1], more than 2.68 µM.
`N#Cc1c(C(F)(F)F)cc(Nc2cccc(OC(F)(F)F)c2)n2c1nc1ccccc12`: the half-maximal inhibitory concentration (IC50) with Plasmodium falciparum [2] came to 0.23 µM; in the series on Plasmodium falciparum [1], 0.39 µM. Moreover, the Ratio IC50 in series [3] stood at 0.58.
For `NC(=O)c1c(C(F)(F)F)cc(NCc2ccccn2)n2c1nc1ccccc12`, the IC50 in the series with Plasmodium falciparum [2] and with Plasmodium falciparum [1] was more than 10 µM throughout.
Consider `N#Cc1c(C(F)(F)F)cc(NCc2ccncc2)n2c1nc1ccccc12`, for which the IC50 with Plasmodium falciparum [1] was more than 2.72 µM.
On to `COc1ccc(CNc2cc(C(F)(F)F)c(C#N)c3nc4ccccc4n23)cc1`, for which the IC50 in the series on Plasmodium falciparum [1] came to 3.18 µM.
Consider `N#Cc1c(C(F)(F)F)cc(N2CCNCC2)n2c1nc1ccccc12`, for which the IC50 in the series on Plasmodium falciparum [1] amounted to 10 µM.
In the case of `N#Cc1c(C(F)(F)F)cc(NCc2ccc(O)cc2)n2c1nc1ccccc12`, in the series on Plasmodium falciparum [1], the IC50 came out at 8.74 µM.
With `FC(F)(F)Oc1ccc(Nc2cc(C(F)(F)F)cc3nc4ccccc4n23)cc1`, the figures for the IC50 in the series on Plasmodium falciparum [2] and in the series on Plasmodium falciparum [1] were 3.36 µM and 4.24 µM, respectively. Further, the Ratio IC50 in series [3] was 0.79.
As for `N#Cc1c(C(F)(F)F)cc(NCc2ccc(S(N)(=O)=O)cc2)n2c1nc1ccccc12`, in the series with Plasmodium falciparum [1], the IC50 worked out at 10.2 µM.
Still for that read-out and setting: the result for `CN(C)C(=O)c1ccc(CNc2cc(C(F)(F)F)c(C#N)c3nc4ccccc4n23)cc1` reads more than 2.28 µM.
Consider `N#Cc1c(C(F)(F)F)cc(NS(=O)(=O)c2ccc(OC(F)(F)F)cc2)n2c1nc1cc(Cl)c(Cl)cc12`, for which the values for the IC50 in the series on Plasmodium falciparum [2], in the series with Hemozoin and with Plasmodium falciparum [1] were 5.85 µM, 78 µM and 6.73 µM, respectively. Moreover, in series [3], the Ratio IC50 amounted to 0.87.
With `CCCOc1ccc(Nc2cc(C(F)(F)F)c(C#N)c3nc4ccccc4n23)cc1`, the IC50 with Plasmodium falciparum [1] came out at 1.16 µM.
Same read-out and setting: in the case of `CC(C)c1ccc(CNc2cc(C(F)(F)F)c(C#N)c3nc4ccccc4n23)cc1` it was 2.4 µM; in that of `NC(=O)c1c(C(F)(F)F)cc(NCc2ccc(F)cc2)n2c1nc1ccccc12`, more than 6 µM.
In the case of `COC(=O)c1ccc(Nc2cc(C(F)(F)F)c(C#N)c3nc4ccccc4n23)cc1`, in the series on Plasmodium falciparum [1], the IC50 stood at 1.59 µM.
As to `CNC(=O)c1ccc(Nc2cc(C(F)(F)F)c(C#N)c3nc4ccccc4n23)cc1`, in the series on Plasmodium falciparum [1], the half-inhibitory concentration (IC50) was more than 10 µM.
Turning to `N#Cc1c(C(F)(F)F)cc(Nc2ccc(OC(F)(F)F)cc2)n2c1nc1cc(Cl)c(Cl)cc12`, the IC50 was 32 µM in the series on Hemozoin and more than 1.97 µM with Plasmodium falciparum [1].
As for `N#Cc1c(C(F)(F)F)cc(NCc2ccccc2)n2c1nc1ccccc12`, the half-inhibitory concentration (IC50) in the series on Plasmodium falciparum [1] amounted to 6.11 µM.
On the same count and under the same terms, the result for `N#Cc1c(C(F)(F)F)cc(NCc2cccnc2)n2c1nc1ccccc12` reads more than 2.72 µM.
Take `N#Cc1c(C(F)(F)F)cc(Nc2cnccn2)n2c1nc1ccccc12`: the half-maximal inhibitory concentration (IC50) with Plasmodium falciparum [1] was 4.42 µM.
For the molecule `Cc1ccc(Nc2cc(C(F)(F)F)c(C#N)c3nc4ccccc4n23)cc1`, the IC50 with Plasmodium falciparum [1] was 2.14 µM.
With `Cc1csc(Nc2cc(C(F)(F)F)c(C#N)c3nc4ccccc4n23)n1`, the IC50 in the series with Plasmodium falciparum [1] is more than 2.82 µM.
With `N#Cc1c(C(F)(F)F)cc(NS(=O)(=O)c2ccccn2)n2c1nc1cc(Cl)c(Cl)cc12`, the IC50 in the series on Hemozoin is more than 100 µM; in the series with Plasmodium falciparum [1] it was more than 6 µM.
With `N#Cc1c(C(F)(F)F)cc(NCc2cnccn2)n2c1nc1ccccc12`, the half-maximal inhibitory concentration (IC50) in the series on Plasmodium falciparum [1] came out at 2.6 µM.
Regarding `N#Cc1ccc(Nc2cc(C(F)(F)F)c(C#N)c3nc4ccccc4n23)cc1`, the IC50 in the series on Plasmodium falciparum [1] came to 2.36 µM.
The same measure, in the same setting: in the case of `CS(=O)(=O)c1ccc(Nc2cc(C(F)(F)F)c(C#N)c3nc4ccccc4n23)cc1` it was more than 2.32 µM.
Same read-out and setting: the result for `CN(C)c1ccc(CNc2cc(C(F)(F)F)c(C#N)c3nc4ccccc4n23)cc1` reads 2.98 µM.
With `Cc1ccc(CNc2cc(C(F)(F)F)c(C#N)c3nc4ccccc4n23)cc1`, in series [4], the selectivity ratio was 17. The IC50 in the series with CHO was found to be 25 µM; with Plasmodium falciparum [1] it was 1.49 µM.
With `N#Cc1c(C(F)(F)F)cc(N2CCNCC2)n2c1nc1cc(Cl)c(Cl)cc12`, the IC50 in the series with Plasmodium falciparum [1] is 8.11 µM.
Take `CC(C)c1ccc(Nc2cc(C(F)(F)F)c(C#N)c3nc4ccccc4n23)cc1`: the IC50 in the series with Plasmodium falciparum [1] was 1.01 µM.
On to `N#Cc1c(C(F)(F)F)cc(Nc2ccc(CN3CCOCC3)cc2)n2c1nc1ccccc12`, for which the results for the concentration for half-maximal inhibition (IC50) in the series with Hemozoin and in the series on Plasmodium falciparum [1] were 50 µM and more than 2.21 µM, respectively.
`CS(=O)(=O)c1ccc(CNc2cc(C(F)(F)F)c(C#N)c3nc4cc(Cl)c(Cl)cc4n23)cc1`: the half-maximal inhibitory concentration (IC50) in the series on Plasmodium falciparum [2] was 5.61 µM; in the series on Hemozoin, more than 100 µM; with Plasmodium falciparum [1], 5.34 µM. The Ratio IC50 in series [3] was 1.05.
For the molecule `N#Cc1c(C(F)(F)F)cc(NCc2ncccn2)n2c1nc1ccccc12`, the IC50 with Plasmodium falciparum [1] worked out at 4.8 µM.
As to `CN(C)c1ccc2nc3ccc(N(C)C)cc3[s+]c2c1` [METHYLENE BLUE ANHYDROUS], in the series with Plasmodium falciparum [5], the 50% inhibitory concentration (IC50) came to 0.9 µM.
For the molecule `N#Cc1ccc(S(=O)(=O)Nc2cc(C(F)(F)F)c(C#N)c3nc4cc(Cl)c(Cl)cc4n23)cc1`, in the series with Plasmodium falciparum [1], the concentration for half-maximal inhibition (IC50) amounted to 5.64 µM.
Same read-out and setting: in the case of `CN(C)c1ccc(Nc2cc(C(F)(F)F)c(C#N)c3nc4ccccc4n23)cc1` it was 5.62 µM; in that of `N#Cc1c(C(F)(F)F)cc(Nc2ccnc(F)c2)n2c1nc1ccccc12`, more than 2.52 µM.
On the same count and under the same terms, the result for `CN(Cc1ccccn1)c1cc(C(F)(F)F)c(C#N)c2nc3ccccc3n12` reads more than 2.72 µM.
`CC(Nc1cc(C(F)(F)F)c(C#N)c2nc3cc(Cl)c(Cl)cc3n12)c1ccc(S(C)(=O)=O)cc1` (stereo not drawn): the IC50 was determined as 32 µM in the series with Hemozoin and 4.97 µM with Plasmodium falciparum [1].
For the molecule `COc1ccc(Nc2cc(C(F)(F)F)c(C#N)c3nc4ccccc4n23)cc1`, in the series with Plasmodium falciparum [1], the IC50 was 2.26 µM.
On the same count and under the same terms, in the case of `CN(C)C(=O)c1ccc(Nc2cc(C(F)(F)F)c(C#N)c3nc4ccccc4n23)cc1` it was more than 2.36 µM; in that of `N#Cc1c(C(F)(F)F)cc(Nc2ncccn2)n2c1nc1ccccc12`, more than 2.69 µM.
The same measure, in the same setting: in the case of `CNC(=O)c1ccc(CNc2cc(C(F)(F)F)c(C#N)c3nc4ccccc4n23)cc1` it was more than 2.36 µM.
In the case of `N#Cc1c(C(F)(F)F)cc(NCc2ccc(F)cc2)n2c1nc1cc(Cl)cc(Cl)c12`, the IC50 in the series with Plasmodium falciparum [2] amounted to 0.21 µM; in the series on CHO, 1.66 µM; in the series on Plasmodium falciparum [1], 0.31 µM; in the series on Plasmodium falciparum [5], 0.74 µM.
On to `N#Cc1c(C(F)(F)F)cc(Nc2ccccc2OC(F)(F)F)n2c1nc1ccccc12`, for which the values for the IC50 with Plasmodium falciparum [2] and in the series with Plasmodium falciparum [1] were 0.62 µM and 0.87 µM, respectively. In addition, in series [3], the Ratio IC50 came out at 0.71.
With `NC(=O)c1c(C(F)(F)F)cc(NCc2ccc(OC(F)(F)F)cc2)n2c1nc1ccccc12`, the IC50 in the series on Plasmodium falciparum [2] stood at 7.59 µM; in the series with Plasmodium falciparum [1] it was 5.16 µM. For the same molecule, the Ratio IC50 in series [3] stood at 1.47.
For `N#Cc1c(C(F)(F)F)cc(NCc2ccccn2)n2c1nc1ccccc12`, the selectivity ratio in series [4] is more than 234. Further, the IC50 in the series with Plasmodium falciparum [2] is 1.64 µM; with CHO it was more than 272 µM; in the series with Hemozoin, more than 100 µM; in the series with Plasmodium falciparum [1], 1.16 µM. Also, in series [3], the Ratio IC50 was determined as 1.41.
Take `COC(=O)c1c(C(F)(F)F)cc(Nc2ccc(OC(F)(F)F)cc2)n2c1nc1ccccc12`: the 50% inhibitory concentration (IC50) with Plasmodium falciparum [1] is 5.52 µM.
Same read-out and setting: in the case of `COc1ncnc(Nc2cc(C(F)(F)F)c(C#N)c3nc4ccccc4n23)c1OC` it was more than 2.82 µM.
Take `C[C@H]1[C@H](OC(=O)CCC(=O)O)O[C@@H]2O[C@@]3(C)CC[C@H]4[C@H](C)CC[C@@H]1[C@@]24OO3` [ARTESUNATE]: the IC50 with Plasmodium falciparum [2] came to 0.003 µM; in the series with Plasmodium falciparum [1], 0.004 µM.
In the case of `CS(=O)(=O)c1ccc(CNc2cc(C(F)(F)F)c(C#N)c3nc4ccccc4n23)cc1`, the IC50 in the series with Plasmodium falciparum [1] stood at 12.6 µM.
Still for that read-out and setting: the result for `N#Cc1c(C(F)(F)F)cc(Nc2ccccc2)n2c1nc1ccccc12` reads more than 2.83 µM.
